Measurements published in ChEMBL document CHEMBL4400542, “Epidermal Growth Factor Receptor-Targeted Multifunctional Photosensitizers for Bladder Cancer Imaging and Photodynamic Therapy” (J Med Chem, 2019).
Calls of active or inactive are those of the source. No cut-off for these calls is given here.

Assays:
[1] = system: T-24; experiment: Photo-activated cytotoxicity against human T24 cells assessed as reduction in cell viability preincubated for 24 hrs followed by 1 J/cm2 light irradiation and measured after 48 hrs formulated with 2% pluronic F-127 solution by MTT assay; format: functional, cell-based; conditions: T-24, light or radiation study
In short: (§1)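 Cells plated at 10k per well, allowed 24 h to adhere, then PS added in two-fold dilutions from 1 µM top for 24 h. Irradiated at 665 nm, 1.0 J/cm2 at 3.2 mW/cm2. Viability by MTT 48 h after PDT: about 2 h incubation, formazan dissolved in DMSO, absorbance at 570 nm.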

[2] = Drug accumulation in human UM-UC-3 cells at 500 nM formulated with 1% tween 80 solution after 24 hrs by CARY-fluorimetry; format: ADME, cell-based; conditions: umuc3, 24 h, 0.5 µM
[3] = target: Epidermal growth factor receptor (Homo sapiens) (UniProt P00533); experiment: Inhibition of EGFR autophosphorylation at Ty1068 in human UM-UC-3 cells at 1 uM followed by PDT and measured after 24 hrs by Western blot analysis; format: cell-based
Chain of Epidermal growth factor receptor (Homo sapiens) (P00533 whole entry): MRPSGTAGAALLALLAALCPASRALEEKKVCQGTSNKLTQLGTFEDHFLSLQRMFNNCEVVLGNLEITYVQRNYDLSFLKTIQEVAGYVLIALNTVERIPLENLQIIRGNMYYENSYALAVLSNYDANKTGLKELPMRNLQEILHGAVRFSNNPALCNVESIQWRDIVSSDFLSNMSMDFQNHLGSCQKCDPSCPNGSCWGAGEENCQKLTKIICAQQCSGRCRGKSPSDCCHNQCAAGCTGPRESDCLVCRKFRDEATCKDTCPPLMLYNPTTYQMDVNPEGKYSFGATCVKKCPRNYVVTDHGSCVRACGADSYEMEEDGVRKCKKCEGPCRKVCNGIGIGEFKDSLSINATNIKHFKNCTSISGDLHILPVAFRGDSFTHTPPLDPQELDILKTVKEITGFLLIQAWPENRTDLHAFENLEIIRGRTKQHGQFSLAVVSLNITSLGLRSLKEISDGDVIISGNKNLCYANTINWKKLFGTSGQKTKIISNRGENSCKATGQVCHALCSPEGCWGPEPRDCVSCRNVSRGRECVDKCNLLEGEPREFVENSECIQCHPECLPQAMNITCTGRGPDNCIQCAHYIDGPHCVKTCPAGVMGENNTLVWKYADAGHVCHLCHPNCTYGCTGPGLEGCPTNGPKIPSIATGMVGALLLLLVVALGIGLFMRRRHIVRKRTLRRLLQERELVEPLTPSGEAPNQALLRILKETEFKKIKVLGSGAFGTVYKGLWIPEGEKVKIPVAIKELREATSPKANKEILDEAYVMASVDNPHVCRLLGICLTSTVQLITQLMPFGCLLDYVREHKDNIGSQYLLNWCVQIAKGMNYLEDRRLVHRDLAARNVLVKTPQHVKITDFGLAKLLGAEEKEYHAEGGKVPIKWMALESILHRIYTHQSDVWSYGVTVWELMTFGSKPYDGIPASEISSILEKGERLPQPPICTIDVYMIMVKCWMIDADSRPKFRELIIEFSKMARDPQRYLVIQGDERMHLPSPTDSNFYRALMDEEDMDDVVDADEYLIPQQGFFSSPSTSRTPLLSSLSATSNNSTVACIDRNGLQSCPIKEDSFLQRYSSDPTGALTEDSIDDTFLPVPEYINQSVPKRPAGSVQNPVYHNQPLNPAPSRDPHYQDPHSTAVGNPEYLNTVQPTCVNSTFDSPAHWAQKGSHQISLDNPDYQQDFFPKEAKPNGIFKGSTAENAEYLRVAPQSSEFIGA

[4] = Induction of singlet oxygen generation in deaerated toluene at 670 nm assessed as singlet decay life time by femtosecond transient absorption spectroscopy; format: functional
[5] = system: UMUC3; experiment: Induction of oxidative stress in human UM-UC-3 cells assessed as increase in ROS production at 1 uM in presence of 1 J/cm2 light irradiation and measured at 20 min post light exposure by DCFDA-fluorescence based assay relative to control; format: functional
In short: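 UMUC3 cells at 10k per well; after 24 h, PS added at 1 µM for 24 h (Tween80 formulation). DCFDA 1 µM for 20 min, fluorescence read (ex 492, em 517). Then 665 nm light, 1 J total at 3.2 mW/cm2, and read again. No-DCFDA background subtracted; 0.05% H2O2 control wells.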

[6] = target: Epidermal growth factor receptor (Homo sapiens) (UniProt P00533); experiment: Inhibition of EGFR autophosphorylation at Ty1068 in human UM-UC-3 cells at 100 nM followed by PDT and measured after 24 hrs by Western blot analysis; format: cell-based
[7] = Drug accumulation in mitochondria of human UM-UC-3 cells at 500 nM formulated with 1% tween 80 solution after 24 hrs by mitotracker red based fluorimetry; format: ADME; conditions: umuc3, 24 h, 0.5 µM
[8] = Stability at -4 degC for 2 months; format: physicochemical; conditions: 1461 h
In short: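 Photosensitizer formulations in Tween80 or Pluronic F-127 were stored at -4 °C, alongside a -20 °C set, for two months. Stability was judged by visible precipitation and change in pH.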

[9] = system: T-24; experiment: Induction of apoptosis in human T24 cells assessed as increase in apoptotic cells at 1 uM in absence of light by Annexin V/propidium iodide-staining based flow cytometry; format: cell-based; conditions: t-24, 1 µM
[10] = Drug accumulation in lysosomes of human T24 cells at 500 nM formulated with 2% pluronic F-127 solution after 24 hrs by lysosphere green based fluorimetry; format: ADME, subcellular, Lysosome; conditions: t-24, 24 h, 0.5 µM
[11] = Drug accumulation in lysosomes of human T24 cells at 500 nM formulated with 1% tween 80 solution after 24 hrs by lysosphere green based fluorimetry; format: ADME, subcellular, Lysosome; conditions: t-24, 24 h, 0.5 µM
[12] = Drug uptake in human T24 cells assessed as increase in gray value intensity at 1 uM pretreated for 24 hrs followed by compound washout and measured after 4 hrs by Hoechst 33342 staining based fluorescence microscopy; format: ADME, cell-based; conditions: t-24, 4 h
In short: (§2)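 Cells pre-incubated 24 h with free erlotinib before PS addition. Legend describes PS at 1 uM or erlotinib at 3 uM for 4 h, then three warm PBS washes. Imaged by fluorescence microscopy; grey value per field normalized to cell count, triplicate wells, each imaged in triplicate.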

[13] = system: T-24; experiment: Photo-activated cytotoxicity against human T24 cells assessed as reduction in cell viability preincubated for 24 hrs followed by 1 J/cm2 light irradiation and measured after 48 hrs formulated with 1% tween 80 solution by MTT assay; format: functional, cell-based; conditions: T-24, light or radiation study; in short: as §1
[14] = Drug accumulation in mitochondria of human T24 cells at 500 nM formulated with 2% pluronic F-127 solution after 24 hrs by mitotracker red based fluorimetry; format: ADME; conditions: t-24, 24 h, 0.5 µM
[15] = Drug accumulation in mitochondria of human UM-UC-3 cells at 500 nM formulated with 2% pluronic F-127 solution after 24 hrs by mitotracker red based fluorimetry; format: ADME; conditions: umuc3, 24 h, 0.5 µM
[16] = Stability at -20 degC for 2 months; format: physicochemical; conditions: 1461 h
In short: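 Formulated PS stored at -4 °C or -20 °C for two months; checked for precipitation and pH change.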

[17] = system: UMUC3; experiment: Photo-activated cytotoxicity against human UM-UC-3 cells assessed as reduction in cell viability preincubated for 24 hrs followed by 1 J/cm2 light irradiation and measured after 48 hrs formulated with 1% tween 80 solution by MTT assay; format: functional, cell-based; conditions: UMUC3, light or radiation study; in short: as §1
[18] = Drug accumulation in mitochondria of human T24 cells at 500 nM formulated with 1% tween 80 solution after 24 hrs by mitotracker red based fluorimetry; format: ADME; conditions: t-24, 24 h, 0.5 µM
[19] = Drug uptake in human UM-UC-3 cells assessed as increase in gray value intensity at 500 nM after 48 hrs in presence of gleevec by Hoechst 33342 staining based fluorescence microscopy; format: ADME, cell-based; conditions: umuc3, 24 h, 0.5 µM, in the assay text read “after 24 hrs” for “after 48 hrs”
In short: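 Cells plated at 100k per well, grown to 80% confluency, refreshed, then incubated 24 h with PS at 500 nM with or without Gleevec 5 µM. Washed twice with PBS, Hoechst 33342 added, imaged by fluorescence microscopy; grey value normalized to cell number, triplicate groups and images.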

[20] = Drug uptake in human UM-UC-3 cells assessed as increase in gray value intensity at 1 uM pretreated for 24 hrs followed by compound washout and measured after 4 hrs by Hoechst 33342 staining based fluorescence microscopy; format: ADME, cell-based; conditions: umuc3, 4 h; in short: as §2
[21] = Drug accumulation in lysosomes of human UM-UC-3 cells at 500 nM formulated with 2% pluronic F-127 solution after 24 hrs by lysosphere green based fluorimetry; format: ADME, subcellular, Lysosome; conditions: umuc3, 24 h, 0.5 µM
[22] = system: UMUC3; experiment: Photo-activated cytotoxicity against human UM-UC-3 cells assessed as reduction in cell viability preincubated for 24 hrs followed by 1 J/cm2 light irradiation and measured after 48 hrs formulated with 2% pluronic F-127 solution by MTT assay; format: functional, cell-based; conditions: UMUC3, light or radiation study; in short: as §1
[23] = Drug accumulation in human T24 cells at 500 nM formulated with 2% pluronic F-127 solution after 24 hrs by CARY-fluorimetry; format: ADME, cell-based; conditions: t-24, 24 h, 0.5 µM
[24] = Drug accumulation in human T24 cells at 500 nM formulated with 1% tween 80 solution after 24 hrs by CARY-fluorimetry; format: ADME, cell-based; conditions: t-24, 24 h, 0.5 µM
[25] = Drug accumulation in lysosomes of human UM-UC-3 cells at 500 nM formulated with 1% tween 80 solution after 24 hrs by lysosphere green based fluorimetry; format: ADME, subcellular, Lysosome; conditions: umuc3, 24 h, 0.5 µM
[26] = target: Epidermal growth factor receptor (Homo sapiens) (UniProt P00533); experiment: Inhibition of EGFR autophosphorylation at Ty1068 in human T24 cells at 1 uM followed by PDT and measured after 24 hrs by Western blot analysis; format: cell-based
[27] = system: UMUC3; experiment: Induction of apoptosis in human UM-UC-3 cells assessed as increase in apoptotic cells at 1 uM in absence of light by Annexin V/propidium iodide-staining based flow cytometry; format: cell-based; conditions: umuc3, 1 µM
[28] = Drug accumulation in human UM-UC-3 cells at 500 nM formulated with 2% pluronic F-127 solution after 24 hrs by CARY-fluorimetry; format: ADME, cell-based; conditions: umuc3, 24 h, 0.5 µM

Row | SMILES | IC50 [1] [µM] | Drug uptake [2] | inhibition [3] | Time [4] | fold change (FC) [5] | inhibition [6] | Drug uptake [7] | Stability [8] | Activity [9] | Drug uptake [10] | Drug uptake [11] | Drug uptake [12] | IC50 [13] [µM] | Drug uptake [14] | Drug uptake [15] | Stability [16] | IC50 [17] [µM] | Drug uptake [18] | Drug uptake [19] | Drug uptake [20] | other results
1 | CCC1=C(C)c2cc3[nH]c(cc4nc(c5c6[nH]c(cc1n2)c(C)c6C(=O)C5)[C@@H](CCC(=O)OC)[C@@H]4C)c(C)c3C(C)OCc1cccc(I)c1 (stereo partly specified) | 0.177 | Active | inactive | 1 nanoseconds | 2.5 | Active | Active | Stable | Non-Toxic | Active | Active | Active | 0.0737 | Active | Active | Stable | 0.0952 | Active | Active | Active | Drug uptake [21]: Active; IC50 [22]: 0.2 µM; Drug uptake [23]: Active; Drug uptake [24]: Active; Drug uptake [25]: Active; inhibition [26]: inactive; Activity [27]: Non-Toxic; Drug uptake [28]: Active
2 | CCC1=C(C)c2cc3[nH]c(cc4nc(c5c6[nH]c(cc1n2)c(C)c6C(=O)C5)[C@@H](CCC(=O)NCc1cccc(I)c1)[C@@H]4C)c(C)c3C(C)OCc1cccc(C#Cc2cccc(Nc3ncnc4cc(OCCOC)c(OCCOC)cc34)c2)c1 (stereo partly specified) | 1.26 | Active | Active | 83 pS | 0.9 | Active | Active | Stable | Non-Toxic | Active | Active | Active | 1.03 | Active | Active | Stable | 0.608 | Active | Not Active | Not Active | Drug uptake [21]: Active; IC50 [22]: 0.326 µM; Drug uptake [23]: Active; Drug uptake [24]: Active; Drug uptake [25]: Active; inhibition [26]: Active; Activity [27]: Non-Toxic; Drug uptake [28]: Active
